Hits are enriched below; roughly 4.1% of the tested compounds scored in any of these assays.
KCNQ1 pot = potentiators or activators of human KCNQ1 potassium channel. AID 2648. CHO-K1 KCNQ1, thallium flux FluxOR fluorescence; active compounds read high. 310,000 tested, 0.35% active. B-score at 10 µM. P51787;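 active = fluorescence ratio B-score, a plate-corrected score, at least three library SD, with initial intensity B-score within 5 SD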
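Schedule – 37 °C overnight plating, 90-min dark dye load, 20-min compound pretreatment · System – stable KCNQ1 CHO-K1 line · Probe or stimulus – thallium- and potassium-containing depolarizing buffer · Measured by – kinetic FluxOR fluorescence, 10 s baseline plus 110 s post-stimulus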
KCNK9 block = blocks the human KCNK9 two-pore domain potassium channel | Q9NPC2 | 310,000 tested, 1.2% active | B-score at 10 µM | AID 488922 | HEK293 KCNK9, FluxOR thallium flux fluorescence; active compounds read low;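 active = ratio B-score over 3 SD below the library mean, with starting fluorescence within 5 SD of its mean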;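 also: negative B-score means less thallium flux so channel inhibition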
KCNK3 inh = human KCNK3 channel inhibition, primary screen. O14649. AID 602410. 340,000 tested, 0.84% active. B-score at 10 µM. CHO-KCNK3 thallium flux, FluxOR fluorescence; active compounds read low;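 active = B-score under library mean minus 4 SD, starting fluorescence ratio at most library mean plus 5 SD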;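 also: more negative B-score means stronger inhibition of thallium flux through KCNK3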
Target sequence (O14649 whole entry, looked up): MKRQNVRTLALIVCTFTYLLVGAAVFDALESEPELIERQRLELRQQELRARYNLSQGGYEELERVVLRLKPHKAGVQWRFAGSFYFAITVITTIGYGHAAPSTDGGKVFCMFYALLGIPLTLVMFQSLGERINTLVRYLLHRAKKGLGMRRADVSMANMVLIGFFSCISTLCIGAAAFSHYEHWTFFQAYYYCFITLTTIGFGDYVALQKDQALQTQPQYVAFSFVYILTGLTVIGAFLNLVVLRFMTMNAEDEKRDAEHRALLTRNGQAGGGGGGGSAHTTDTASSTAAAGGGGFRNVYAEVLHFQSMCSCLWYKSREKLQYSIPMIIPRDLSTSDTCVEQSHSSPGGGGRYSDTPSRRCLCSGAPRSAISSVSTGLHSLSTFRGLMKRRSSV
Cl transport mod = modulates chloride dependent transport by human KCC2; 190,000 tested, 2.2% active; B-score of Tl+ flux slope (higher = more flux/activation; lower = inhibition) at 10 µM; KCC2 cells, thallium flux FluoZin-2 fluorescence;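 active = thallium flux slope and its plate-corrected score both differing from the plate sample mean at a set confidence after two filtering rounds, in either direction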;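 also: slope of fluorescence scaled to starting intensity during 10 to 20 s after thallium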
hERG protect = hERG (human) protection from proarrhythmic block; CHO-hERG, FluxOR thallium flux, dofetilide IC70 present; activation (rescue from dofetilide block), less the hit threshold, % at 10 µM; AID 1511; Q12809; 310,000 tested, 0.51% active;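 active = activation above the mean of controls blocked by dofetilide plus 5 SD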;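 also: thallium influx through hERG after potassium depolarization seen as dye fluorescence rise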
KCNQ1 inh = blocks the human KCNQ1 potassium channel | B-score at 10 µM | CHO-K1 KCNQ1, FluxOR thallium flux fluorescence; active compounds read high | P51787 | 310,000 tested, 1.3% active;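 active = compounds whose thallium flux B-score, printed positive for inhibition, exceeds three library SD while starting fluorescence stays within three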;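 also: channel opened by potassium depolarization with thallium stimulus after 20 min compound exposure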
KCNK9 inh conf = confirmation of human KCNK9 potassium channel inhibitors | shares compounds with KCNK9 block | HEK293 KCNK9 cells, FluxOR thallium flux fluorescence | inhibition, % at 10 µM | 4,900 tested, 43% active | AID 492992;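 active = thallium signal inhibited by more than 5 SD of the compound-free buffer control wells, on both duplicate plates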;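 also: 0% = assay buffer control wells without compound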
Kir2-1 spec = tests whether KCNK9 modulators also affect mouse Kir2.1. shares compounds with KCNK9 block. Kir2.1 cells, FluxOR thallium flux fluorescence. inhibition, % at 10 µM. 4,900 tested, 4% active;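 active = thallium signal drop more than 5 SD beyond the mean of the no-compound control wells, seen in both duplicate plates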;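 also: signal is fluorescence rise after thallium addition divided by baseline fluorescence; plate controls were assay buffer only for no effect and full block by chlorpromazine control for full effect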
HEK293 Tl ctr = non-induced cell nonspecific activity of KCNK9 modulators; shares compounds with KCNK9 block; non-induced KCNK9-HEK293, FluxOR thallium flux; inhibition, % at 10 µM; 4,900 tested, 40% active; AID 492997;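 active = thallium signal drop beyond 5 SD of the untreated control mean, on both duplicate plates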;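 also: plate controls were buffer only IC0 wells for no effect and SID17386958 at its maximal inhibitory level for full effect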
An asterisk follows results filed as active; i = inactive; nt = not tested or not shown.

SMILES | KCNQ1 pot | KCNK9 block | KCNK3 inh | Cl transport mod | hERG protect | KCNQ1 inh | KCNK9 inh conf | Kir2-1 spec | HEK293 Tl ctr
C(=N\N1CCN(Cc2cccc3ccccc23)CC1)/c1ccco1 | i | i | i | -0.97 | -12 | i | i | i | i
COc1ccc(C)cc1NC(=O)C(OC(=O)c1ccc(Cl)c(S(=O)(=O)N(C)c2ccccc2)c1)c1ccccc1 (stereo not drawn) | i | -9.6* | -9.8* | 0.39 | -6 | i | 42%* | i | i
CCc1nc(SCC(=O)c2cccc([N+](=O)[O-])c2)n[nH]1 | i | i | i | 0.061 | -6 | i | nt | nt | nt
CCc1cc(-c2n[nH]c(=S)n2CC)cs1 | i | i | i | 0.18 | -4 | i | nt | nt | nt
COc1ccc(N2CCN(Cc3csc(C)c3-c3ccc(C)cc3)CC2)cc1 | i | i | i | nt | -3 | i | i | i | i
COc1ccc(CC(=O)Nc2cc3oc4ccccc4c3cc2OC)cc1 | i | i | i | 0.018 | -10 | i | nt | nt | nt
Cc1ccnc(NC(=O)CNC(=O)c2ccco2)c1 | i | i | i | nt | -6 | i | nt | nt | nt
COc1cccc(NC(=O)[C@H](Cc2ccccc2)NC(=O)[C@@H]2Cc3ccccc3CN2)c1 | i | i | i | nt | -9 | i | nt | nt | nt
CCN1CCCc2cc(CN(CCN3CCOCC3)C(=S)Nc3cccc(Cl)c3)ccc21 | i | i | i | -0.36 | -13 | i | i | i | i
COc1ccc(N2CCN(Cc3cc4c(cc3Br)OCCO4)CC2)cc1 | i | i | i | nt | -19 | i | i | i | i
CCOc1ccccc1C(=O)N[C@H](C(=O)OCc1cc([N+](=O)[O-])cc2c1OCOC2)C(C)C | i | -10* | i | -2 | -13 | i | 48%* | i | 25%*
COc1ccc(-c2ocnc2C(=O)Nc2ccccc2N2CCCCC2)cc1 | i | -9.3* | i | 0.87 | -8 | i | i | i | 28%*
CC(C)NS(=O)(=O)c1ccc(OCC(=O)NC(C)c2ccccc2)cc1 (stereo not drawn) | i | i | i | 1 | -20 | i | nt | nt | nt
Cc1nc2ccc(NC(=O)c3cccs3)cc2s1 | i | i | i | nt | -19 | i | nt | nt | nt
Cc1ccc(-c2nc(C3CCN(S(=O)(=O)c4ccc(C(C)(C)C)cc4)CC3)no2)cc1 | i | i | i | 0.33 | -7 | i | i | i | i
Cc1ccc(C)c(OCCC(=O)OCC(=O)Nc2ccc(C)c(S(=O)(=O)N3CCCCC3)c2)c1 | i | -11* | i | nt | -9 | i | i | i | 29%*
Cc1cc(/C(N)=N/OC(=O)c2ccc(Cl)cc2)no1 | i | i | i | 1.7 | -10 | i | nt | nt | nt
CCCC(=O)OC(C(=O)Nc1cc(C(F)(F)F)ccc1Cl)c1ccccc1 (stereo not drawn) | i | -13* | i | -0.45 | -12 | i | 46%* | i | 46%*
O=C(CNC(c1ccccc1)c1ccccc1)Nc1ccccc1-c1ccccc1 | i | -12* | i | -0.1 | -14 | i | 26%* | i | 42%*
N#CCCN1CCN(S(=O)(=O)c2ccc3c(c2)CCC3)CC1 | nt | nt | i | nt | nt | nt | nt | nt | nt
CCOc1ccc(OCCn2c(SCC(=O)O)nc3ccccc32)cc1 | i | i | i | nt | -5 | i | nt | nt | nt
N/C(Cc1ccccc1)=N\OC(=O)c1cccc2ccccc12 | i | -11* | i | nt | -5 | i | i | i | i
CCOC(=O)N1CCN(C(=O)c2ccc(CNS(=O)(=O)c3ccc(NC(C)=O)cc3)cc2)CC1 | i | i | i | nt | -6 | i | nt | nt | nt
O=C(O)c1cccc(NC(=O)c2ccccc2)c1 | nt | nt | i | nt | nt | nt | nt | nt | nt
Cc1nnc(SCc2ccc(Cl)cc2)nc1/C=C/N(C)C | i | i | i | -1.4 | -12 | i | i | i | i
SMILES | KCNQ1 pot | KCNK9 block | KCNK3 inh | Cl transport mod | hERG protect | KCNQ1 inh | KCNK9 inh conf | Kir2-1 spec | HEK293 Tl ctr
COCCOC(=O)c1c(C)oc2ccc(NS(=O)(=O)c3ccccc3)cc12 | i | i | i | -0.026 | -6 | i | nt | nt | nt
N#CC(c1ccccc1O)N1N=C(c2ccccc2)CC1c1ccccc1 (stereo not drawn) | i | -10* | i | -0.15 | -10 | 12* | 40%* | i | 47%*
O=C(N/N=C/c1cc2c3c(c1O)CCCN3CCC2)c1ccccc1O | i | -10* | -10* | 0.81 | -12 | 12* | 49%* | i | 55%*
Cc1ccc(NC(=O)c2ccc(S(=O)(=O)N3CCOCC3)cc2)cc1 | i | i | i | nt | -12 | i | nt | nt | nt
CCOc1ccccc1CNC(=O)c1cc2oc3ccccc3c2n1CC | i | -9.1* | i | nt | -11 | i | 50%* | i | 30%*
CC(=O)c1cccc(S(=O)(=O)N2CCC(c3nc4ccccc4[nH]3)CC2)c1 | i | i | i | nt | -2 | i | nt | nt | nt
CN(c1ccc(C(=O)NCCSCc2ccccc2)cc1)S(=O)(=O)c1ccccc1 | i | i | i | -0.16 | -5 | i | i | i | i
O=c1ccc2c(o1)/C(=C/C=C(Cl)Cl)CCC2 | i | -12* | i | -1.3 | -3 | i | 42%* | i | 36%*
C/C(=C/C=N/Nc1nc(N2CCCCC2)nc(N2CCCCC2)n1)c1ccccc1 | i | -8.7* | i | -0.093 | -13 | i | 44%* | i | i
CC(C)(C)NC(=O)C(c1ccccc1)N(C(=O)c1csnn1)C1CC1 (stereo not drawn) | i | i | i | nt | -16 | i | nt | nt | nt
CC(/C=N/Nc1nc(N2CCCCC2)nc(N2CCCCC2)n1)=C\c1ccccc1 | i | -12* | i | -0.4 | -7 | i | 55%* | i | 27%*
Fc1ccc(Cn2c(SCc3ccc(F)c(C(F)(F)F)c3)nnc2C(F)(F)F)cc1 | i | -10* | i | nt | -10 | i | 42%* | i | 44%*
